Several values for one entry are separate records, joined by “and”; a condition that tells them apart may be missing. Identical values can stand only once.
Key:
[1] = system: 2B6; details: cited from earlier work
[2] = target: T1, Cytochrome P450 2B6 (Homo sapiens, UniProt P20813, K262R/Y226H); test: Isothermal titration calorimetry; format: binding; details: 25 °C
T1 sequence (P20813 with tags, fused parts or gaps Y226H/K262R limits assumed): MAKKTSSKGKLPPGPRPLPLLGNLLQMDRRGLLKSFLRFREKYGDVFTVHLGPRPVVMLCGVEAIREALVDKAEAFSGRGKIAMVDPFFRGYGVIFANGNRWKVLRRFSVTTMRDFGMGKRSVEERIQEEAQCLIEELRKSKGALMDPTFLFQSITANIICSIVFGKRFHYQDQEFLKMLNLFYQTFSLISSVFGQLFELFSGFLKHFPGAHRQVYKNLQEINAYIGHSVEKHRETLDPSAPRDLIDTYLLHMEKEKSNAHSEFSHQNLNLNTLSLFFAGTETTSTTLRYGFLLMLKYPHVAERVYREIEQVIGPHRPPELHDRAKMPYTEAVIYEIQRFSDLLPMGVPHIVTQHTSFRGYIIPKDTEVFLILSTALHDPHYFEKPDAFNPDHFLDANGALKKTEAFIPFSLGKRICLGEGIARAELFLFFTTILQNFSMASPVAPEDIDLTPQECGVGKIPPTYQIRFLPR

[3] = target: T1, Cytochrome P450 2B6; test: Spectral binding titration; details: for Kd: mean (SD)
Method in brief: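 Human 2B6 (Y226H/K262R), co-expressed with GroEL/ES in E. coli JM109 and purified by Ni-NTA then CM-Sepharose; P450 quantified by reduced CO difference spectra. Titrated at 25 °C with stirring in 50 mM K-phosphate pH 7.4, 500 mM NaCl, 1 mM EDTA, 1 mM TCEP. Ligand was added from acetone (<1% final) and 350–700 nm spectra were recorded. High-spin fraction was derived by PCA against spin-state standards. KS came from a tight-binding fit, or a Hill fit for one ligand.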

[4] = target: T2, Cytochrome P450 2A6 (Homo sapiens, UniProt P11509); test: Spectral binding titration; details: read-out: Ks (spectral dissociation constant), 25 °C, mean (SD)
T2 sequence (P11509 with tags, fused parts or gaps limits assumed): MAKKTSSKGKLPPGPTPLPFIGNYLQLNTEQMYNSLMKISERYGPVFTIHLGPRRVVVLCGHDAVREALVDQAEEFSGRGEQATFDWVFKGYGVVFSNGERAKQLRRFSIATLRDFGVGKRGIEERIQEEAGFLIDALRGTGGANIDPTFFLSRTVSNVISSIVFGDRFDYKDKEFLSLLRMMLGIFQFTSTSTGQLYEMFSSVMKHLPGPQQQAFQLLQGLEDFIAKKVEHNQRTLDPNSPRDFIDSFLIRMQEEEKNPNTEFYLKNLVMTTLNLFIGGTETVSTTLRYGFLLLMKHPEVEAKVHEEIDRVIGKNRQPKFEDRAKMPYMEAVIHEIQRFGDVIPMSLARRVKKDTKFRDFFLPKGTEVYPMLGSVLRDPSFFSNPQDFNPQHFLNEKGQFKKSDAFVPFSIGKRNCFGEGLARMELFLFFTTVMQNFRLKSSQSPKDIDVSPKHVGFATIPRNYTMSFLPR

[5] = target: T2, Cytochrome P450 2A6; test: Isothermal titration calorimetry; format: binding; details: 25 °C
[6] = system: 2B6; test: Maximal binding affinity for 2B6 predicted from logP; set-up: species or system human; details: 298 K, based solely on enthalpy of desolvation, −1.364×logP

Q: For `COC(=O)[C@H](c1ccccc1Cl)N1CCc2sccc2C1` [clopidogrel], which “change in the fraction of high-spin P450” value [1] is on record?
A: Its value is 2 – 4%.

Q: For `Clc1ccccc1CN1CCc2sccc2C1` [ticlopidine], which “change in the fraction of high-spin P450” value [1] is on record?
A: Its value is 2 – 4%.

Q: For `CC1=CCC2C(C1)C2(C)C` (single isomer, unassigned; (+)) [(+)-3-carene], which “KD (KA^−1 from ITC)” value ([2]; mean (SD)) is on record?
A: Its value is 1.82 (0.61) 10^−6 M.

Q: What about the ΔG ([2]; ITC, mean (SD)) of the same compound?
A: Its ΔG is −7.5 (1.4) kcal/mol.

Q: And the ΔS ([2]; ITC, mean (SD))?
A: Its ΔS is 3.2 (2.3) cal/mol/K.

Q: And the ΔH ([2]; ITC, mean (SD) of at least three experiments)?
A: Its ΔH is −6.3 (2.2) kcal/mol.

Q: And the “spectral shift upon binding” value ([3]; 2B6, increase at 390 nm, decrease at 417 nm)?
A: Its value is “Type I spectral shift”.

Q: And the Kd ([3]; read-out: Ks measured using the Hill equation giving the S50, spectral titration, 2B6, Hill equation, n=2)?
A: The Kd was 1600 nM.

Q: And the “ΔFh (maximal increase in fraction of high-spin P450)” value ([3]; spectral titration, 25 °C, 2B6)?
A: Its value is 42.5 ± 3.4% and 42.5 (3.4) %.

Q: With (+)-α-Pinene as the compound, how does the Kd [4] read?
A: The Kd was 34200 nM.

Q: What about the “KD (KA^−1 from ITC)” value ([5]; mean (SD)) of the same compound?
A: Its value is 0.17 (0.05) 10^−6 M.

Q: And the Kd ([5]; ITC)?
A: Its Kd is about 170 nM.

Q: What about the “KD (KA^−1 from ITC)” value ([2]; mean (SD)) of the same compound?
A: The value was 0.22 (0.17) 10^−6 M.

Q: And the Kd ([2]; ITC)?
A: Its Kd is about 220 nM.

Q: What about the Kd ([3]; read-out: Ks (spectral dissociation constant), spectral titration, 25 °C, 2B6) of the same compound?
A: Its Kd is 380 nM.

Q: And the “maximal binding affinity predicted from logP” value [6]?
A: The value was ~ −6 kcal/mol.

— PMC3754432 (Journal of the American Chemical Society, 2013)
